Results: ChEMBL document CHEMBL1124866, “Synthesis and activity of NAcSerAspLysPro analogues on cellular interactions between T-cell and erythrocytes in rosette formation” (1990)
The source made the active and inactive calls. The rule behind the calls is not given here. Square brackets hold non-standard residues; d marks the D form. Peptide text beside a SMILES is read from it. Orn = NCCC[C@H](N)C(=O)O

Tests used:
Jurkat [1] = experiment: Activity on rosetting of jurkat T-cells with SRBC at the concentration of 10e-9 M; type: functional, Homo sapiens
Jurkat [2] = experiment: (§1) Activity on rosetting of jurkat T-cells with SRBC at the concentration of 10e-4 M; type: functional, Homo sapiens
Jurkat [3] = experiment: (§2) Activity on rosetting of jurkat T-cells with SRBC at the concentration of 10e-5 M; type: functional, Homo sapiens
Jurkat [4] = experiment: (§3) Activity on rosetting of jurkat T-cells with SRBC at the concentration of 10e-6 M; type: functional, Homo sapiens
Jurkat [5] = experiment: (§4) Activity on rosetting of jurkat T-cells with SRBC at the concentration of 10e-7 M; type: functional, Homo sapiens
Jurkat [6] = experiment: (§5) Activity on rosetting of jurkat T-cells with SRBC at the concentration of 10e-8 M; type: functional, Homo sapiens
Jurkat [7] = experiment: Activity on rosetting of jurkat T-cells with SRBC at the concentration of 10e-5 M; Not significant; type: functional, cell-based; conditions: Homo sapiens
Jurkat [8] = experiment: Activity on rosetting of jurkat T-cells with SRBC at the concentration of 10e-6 M; Not significant; type: functional, cell-based; conditions: Homo sapiens
Jurkat [9] = experiment: Activity on rosetting of jurkat T-cells with SRBC at the concentration of 10e-7 M; Not significant; type: functional, cell-based; conditions: Homo sapiens, at 0.1 µM
Procedure, shortened: (§6)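 Jurkat T lymphoma cells kept in RPMI 1640 with 10% heat-inactivated FCS, washed three times before use; SRBC washed three times. Jurkat cells (2 × 10^6 cells/mL, 2.10⁵ cells) preincubated with peptide in RPMI for 10 min at 4 °C. SRBC (2 × 10^8 cells/mL) added, centrifuged 5 min at 200g, held overnight at 4 °C. Rosettes (three erythrocytes per lymphocyte) counted blind by hemocytometer; three experiments in quadruplicate; % inhibition.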

Jurkat [10] = experiment: Activity on rosetting of jurkat T-cells with SRBC at the concentration of 10e-8 M; Not significant; type: functional, cell-based; conditions: Homo sapiens, at 0.01 µM; procedure, shortened: as §6
Jurkat [11] = experiment: Activity on rosetting of jurkat T-cells with SRBC at the concentration of 10e-9 M; Not significant; type: functional, cell-based; conditions: Homo sapiens, at 0.001 µM; procedure, shortened: as §6
Jurkat [12] = experiment: Activity on rosetting of jurkat T-cells with SRBC at the concentration of 0 M; type: functional, Homo sapiens
Jurkat [13] = experiment: (§7) Activity on rosetting of jurkat T-cells with SRBC at the concentration of 10e-10 M; type: functional, Homo sapiens
Jurkat [14] = experiment: (§8) Activity on rosetting of jurkat T-cells with SRBC at the concentration of 10e-11 M; type: functional, Homo sapiens
Jurkat [15] = experiment: Activity on rosetting of jurkat T-cells with SRBC at the concentration of 10e-10 M; Not significant; type: functional, cell-based; conditions: Homo sapiens, at 0.0001 µM; procedure, shortened: as §6
Jurkat [16] = experiment: Activity on rosetting of jurkat T-cells with SRBC at the concentration of 10e-11 M; Not significant; type: functional, cell-based; conditions: Homo sapiens, at 10 pM; procedure, shortened: as §6
Jurkat [17] = experiment: Activity on rosetting of jurkat T-cells with SRBC at the concentration of 10e-4 M; Not significant; type: functional, cell-based; conditions: Homo sapiens
Jurkat [18] = experiment: as §2; type: functional; conditions: Homo sapiens
Jurkat [19] = experiment: as §3; type: functional; conditions: Homo sapiens
Jurkat [20] = experiment: as §1; type: functional; conditions: Homo sapiens
Jurkat [21] = experiment: Activity on rosetting of jurkat T-cells with SRBC at the concentration of 10e-14 M; type: functional, Homo sapiens
Jurkat [22] = experiment: Activity on rosetting of jurkat T-cells with SRBC at the concentration of 10e-15 M; type: functional, Homo sapiens
Jurkat [23] = experiment: Activity on rosetting of jurkat T-cells with SRBC at the concentration of 10e-15 M; Not significant; type: functional, cell-based; conditions: Homo sapiens
Jurkat [24] = experiment: as §4; type: functional; conditions: Homo sapiens
Jurkat [25] = experiment: as §5; type: functional; conditions: Homo sapiens
Jurkat [26] = experiment: Activity on rosetting of jurkat T-cells with SRBC at the concentration of 10e-12 M; type: functional, Homo sapiens
Jurkat [27] = experiment: Activity on rosetting of jurkat T-cells with SRBC at the concentration of 10e-13 M; type: functional, Homo sapiens
Jurkat [28] = experiment: Activity on rosetting of jurkat T-cells with SRBC at the concentration of 10e-13 M; Not significant; type: functional, cell-based; conditions: Homo sapiens
Jurkat [29] = experiment: Activity on rosetting of jurkat T-cells with SRBC at the concentration of 10e-14 M; Not significant; type: functional, cell-based; conditions: Homo sapiens
Jurkat [30] = experiment: as §7; type: functional; conditions: Homo sapiens
Jurkat [31] = experiment: as §8; type: functional; conditions: Homo sapiens
Jurkat [32] = experiment: Activity on rosetting of jurkat T-cells with SRBC at the concentration of 10e-12 M; Not significant; type: functional, cell-based; conditions: Homo sapiens

Row | SMILES | No. of rosettes/100 Jurkat T cells (Jurkat [1]) | No. of rosettes/100 Jurkat T cells (Jurkat [2]) | No. of rosettes/100 Jurkat T cells (Jurkat [3]) | No. of rosettes/100 Jurkat T cells (Jurkat [4]) | No. of rosettes/100 Jurkat T cells (Jurkat [5]) | No. of rosettes/100 Jurkat T cells (Jurkat [6]) | inhibition (Jurkat [7]) | inhibition (Jurkat [8]) | inhibition (Jurkat [9]) | inhibition (Jurkat [10]) | inhibition (Jurkat [11]) | No. of rosettes/100 Jurkat T cells (Jurkat [12]) | No. of rosettes/100 Jurkat T cells (Jurkat [13]) | No. of rosettes/100 Jurkat T cells (Jurkat [14]) | inhibition (Jurkat [15]) | inhibition (Jurkat [16]) | inhibition (Jurkat [17]) | further results
1 | CC(=O)N[C@@H](C)C(=O)N[C@@H](CC(=O)O)C(=O)N[C@@H](CCCCN)C(=O)N1CCC[C@H]1C(=O)O (Ac-ADKP-OH) | 64 | 54 | 57 | 59 | 59 | 63 | inactive | inactive | inactive | inactive | inactive | 60 | 56 | 56 | inactive | inactive | inactive | 
2 | CC(=O)N[C@@H](CO)C(=O)N[C@@H](CC(=O)O)C(=O)N[C@@H](CCCN)C(=O)N1CCC[C@H]1C(=O)O (Ac-SD[Orn]P-OH) |  | 54 | 52 | 52 |  |  | inactive | inactive |  |  |  | 58 |  |  |  |  | inactive | 
3 | CC(=O)N[C@@H](CO)C(=O)N[C@@H](CCC(=O)O)C(=O)N[C@@H](CCCCN)C(=O)N1CCC[C@H]1C(=O)O (Ac-SEKP-OH) | 43 |  | 29 | 35 | 41 | 42 |  |  | inactive | inactive | inactive | 47 | 46 | 45 | inactive | inactive |  | inhibition at 10 µM (Jurkat [18]): 37%; inhibition at 1 µM (Jurkat [19]): 25%
4 | CC(=O)N[C@@H](CO)C(=O)N[C@@H](CC(=O)O)C(=O)O (Ac-Ser-Asp-OH) | 51 | 39 | 39 | 46 | 52 | 54 |  |  | inactive | inactive | inactive | 56 | 57 | 58 | inactive | inactive |  | inhibition at 100 µM (Jurkat [20]): 30%; inhibition at 10 µM (Jurkat [18]): 30%; inhibition at 1 µM (Jurkat [19]): 18%
5 | NCCCC[C@H](NC(=O)[C@@H](N)CC(=O)O)C(=O)O (H-Asp-Lys-OH) |  | 53 | 56 |  |  | 58 | inactive |  |  | inactive |  | 56 |  |  |  |  | inactive | 
6 | NCCCC[C@H](NC(=O)[C@@H](N)CC(=O)O)C(=O)N1CCC[C@H]1C(=O)O (H-Asp-Lys-Pro-OH) |  | 55 | 57 |  |  |  | inactive |  |  |  |  | 54 |  |  |  |  | inactive | 
7 | NCCCC[C@H](NC(=O)[C@H](CC(=O)O)NC(=O)[C@@H](N)CO)C(=O)N1CCC[C@H]1C(=O)O (H-SDKP-OH) |  | 47 | 49 | 50 | 54 | 56 |  |  |  |  |  | 63 | 55 | 55 |  |  |  | No. of rosettes/100 Jurkat T cells (Jurkat [21]): 61; No. of rosettes/100 Jurkat T cells (Jurkat [22]): 60; inhibition (Jurkat [23]): inactive; inhibition at 100 µM (Jurkat [20]): 25%; inhibition at 10 µM (Jurkat [18]): 22%; inhibition at 1 µM (Jurkat [19]): 20%; inhibition at 0.1 µM (Jurkat [24]): 14%; inhibition at 0.01 µM (Jurkat [25]): 11%; No. of rosettes/100 Jurkat T cells (Jurkat [26]): 59; No. of rosettes/100 Jurkat T cells (Jurkat [27]): 58; inhibition (Jurkat [28]): inactive; inhibition (Jurkat [29]): inactive; inhibition at 0.0001 µM (Jurkat [30]): 13%; inhibition at 10 pM (Jurkat [31]): 13%; inhibition (Jurkat [32]): inactive
8 | N[C@@H](CO)C(=O)N[C@@H](CC(=O)O)C(=O)O (H-Ser-Asp-OH) | 64 | 46 | 55 | 55 | 58 | 55 | inactive | inactive | inactive | inactive | inactive | 51 |  |  |  |  |  | inhibition at 100 µM (Jurkat [20]): 31%
9 | CC(=O)N[C@@H](CO)C(=O)N[C@@H](CC(=O)O)C(=O)N[C@@H](CCCCN)C(=O)N1CCC[C@H]1C(=O)O (stereo in doubt; form 1) |  |  |  |  |  |  |  |  |  |  |  |  |  |  | inactive | inactive |  | 
10 | CC(=O)N[C@@H](CO)C(=O)N[C@@H](CC(=O)O)C(=O)N[C@@H](CCCCN)C(=O)N1CCC[C@H]1C(=O)O (stereo in doubt; form 2) |  |  |  |  |  |  | inactive | inactive | inactive | inactive |  |  |  |  | inactive |  | inactive | 
11 | CC(=O)N[C@@H](CO)C(=O)N[C@@H](CC(=O)O)C(=O)N[C@@H](CCCCN)C(=O)N1CCC[C@H]1C(=O)O (stereo in doubt; form 2) [GORALATIDE] |  | 80 | 78 | 76 | 83 | 83 |  |  |  |  |  | 82 | 83 |  |  |  |  | 
